Only some compounds are listed: those with a hit (about 3.7% of all), similar ones and a draw of the others.
PGE2 EP2 inh: human EP2 receptor antagonists, primary screen, TR-FRET cAMP, C6 glioma cells; Prostaglandin E2 receptor EP2 subtype (Homo sapiens), P43116; C6 glioma cells expressing human EP2; cells stimulated with saturating PGE2; inhibition, % at 25 µM; 0.52% of 260,000 active;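 active = percent inhibition above 40 after rounding to a whole number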;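 also: rat C6 glioma host cells with rolipram phosphodiesterase inhibitor present; the protocol text gives 20 µM as final concentration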
Target sequence (P43116 whole entry, looked up): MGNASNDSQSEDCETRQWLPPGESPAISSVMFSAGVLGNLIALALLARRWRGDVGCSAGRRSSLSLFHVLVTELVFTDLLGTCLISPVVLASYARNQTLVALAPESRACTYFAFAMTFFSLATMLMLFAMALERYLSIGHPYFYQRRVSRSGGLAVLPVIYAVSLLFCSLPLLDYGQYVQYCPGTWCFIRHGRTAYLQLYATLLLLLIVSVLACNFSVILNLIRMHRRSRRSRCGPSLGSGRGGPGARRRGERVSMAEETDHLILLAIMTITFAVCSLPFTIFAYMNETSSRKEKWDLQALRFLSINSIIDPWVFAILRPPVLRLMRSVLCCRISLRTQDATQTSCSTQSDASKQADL
OX1R antag-1: OX1R (HCRTR1) antagonists, primary screen, fluorescence, CHO/OX1R cells, Fluo-8 calcium, orexin A; Fluo-8 calcium fluorescence; inhibition, % at 5 µM; 0.43% of 330,000 active; AID 434989, 2010;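 active = inhibition above its plate's threshold, mean inhibition of all tested compounds on the plate plus 3 SD, cut at about 37% in these data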;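 also: 0% = orexin A challenge wells and 100% = SB-334867-A antagonist wells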
CHO parental Ca: ATP-evoked calcium signal inhibitors, parental CHO, primary screen, counter-screen for OX1R antagonist project, cell-based, fluorescence, Fluo-8 calcium dye. parental CHO-K1, ATP-induced calcium, Fluo-8 fluorescence. inhibition, % at 5.6 µM. 0.63% of 330,000 active. AID 463079, 2010;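 active = inhibition above that plate's mean sample inhibition plus 3 SD, cut at about 26% in these data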;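 also: 0% = ATP-challenged DMSO wells and 100% = DMSO wells without ATP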
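Measured by: calcium-sensitive Fluo-8 fluorescence / Test system: CHO parental line / Controls: ATP-challenged DMSO wells low, unchallenged DMSO wells high / Measure: % inhibition / Compound: single nominal dose of 5.6 µM per compound / Replicates: single well per compound, no replicates / Reagent: ATP as calcium-mobilizing challenge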
EP2 mod: EP2 receptor modulators, cAMP readout, primary screen, cell-based, HTRF cAMP, PGE2 stimulation; Prostaglandin E2 receptor EP2 subtype (Homo sapiens), P43116; EP2-expressing cells, cAMP HTRF FRET, PGE2 co-stimulation; induction, % at 25 µM; 0.83% of 260,000 active; AID 940, 2007;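 active = compounds whose cAMP rise, as percent of the full-agonist control response, exceeds 60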;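 also: rat C6 glioma line stably carrying human EP2 under a CMV promoter; the protocol text gives 20 µM as final concentration; 100% = response of wells given 1 µM PGE2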
GPR7 antagonist: GPR7 receptor antagonists, primary screen, cell-based, fluorescence, single concentration; Neuropeptides B/W receptor type 1 (Homo sapiens), P48145; GPR7-expressing cells, fluorescence antagonist assay; inhibition, % at 4.4 µM; 1.1% of 290,000 active; AID 1861, 2009; in the data active = inhibition above about 16%, passing the limit was not always enough;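 also: cells stimulated with the agonist NPW; 0% = agonist with vehicle and 100% = vehicle without agonist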
OX1R antag-2: antagonists of human orexin 1 receptor (OX1R). OX1R-expressing cells, FRET antagonist read-out. AID 485270, 2010. 1.8% of 330,000 active. inhibition, % at 6.6 µM; in the data active = inhibition mostly above about 38%, no sharp cut-off; inactive = mostly below about 40%;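 also: 0% = agonist challenge alone and 100% = reference antagonist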
GPR7 antag conf: GPR7 receptor antagonists, confirmation, cell-based, fluorescence, single concentration. shares compounds with GPR7 antagonist. GPR7-expressing cells, calcium fluorescence antagonist mode. inhibition, % at 4.4 µM. 52% of 2,400 active; in the data active = inhibition above about 24%;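 also: stimulated with the GPR7 agonist NPW; 0% = agonist plus vehicle and 100% = vehicle alone without agonist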
MCHR1 antagonist: MCHR1 antagonists in cells, counter-screen for GPR7 antagonist project, cell-based, fluorescence, human | shares compounds with GPR7 antagonist | MCHR1-expressing cells, fluorescence antagonist assay | inhibition, % at 4.4 µM | 62% of 2,400 active | AID 2148, 2009; in the data active = inhibition above about 22%;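 also: 0% = vehicle with agonist and 100% = vehicle without agonist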
* hit, by the source's call; x = no result shown.

SMILES	PGE2 EP2 inh	OX1R antag-1	CHO parental Ca	EP2 mod	GPR7 antagonist	OX1R antag-2	GPR7 antag conf	MCHR1 antagonist
CC(C(=O)c1c[nH]c2ccccc12)N1CCc2ccccc2C1 (centres undefined)	15	-22	-14	-29	22*	16	14	17
CCOc1ccc(N=Cc2c(O)n(-c3cc(C)cc(C)c3)c(=O)[nH]c2=O)cc1	7	-19	-3	-3	24*	9	-4	7
CNCCc1ccc(O)c(O)c1	13	1	9	71*	x	26	x	x
O=C(NC(=S)N1C[C@H]2C[C@H](C1)c1cccc(=O)n1C2)c1ccc(Cl)cc1Cl	x	-9	-12	x	-4	12	x	x
Cc1c(N=Nc2c(O)[nH]c(=S)[nH]c2=O)c(=O)n(-c2ccccc2)n1C	7	2	-9	-5	-3	77*	x	x
CC(C)c1ccc(N=Nc2c(O)[nH]c(=O)[nH]c2=O)cc1	9	-7	-1	-16	-4	20	x	x
COc1cc2c(cc1OC)[C@@H]1C(=O)c3ccc4c(c3O[C@@H]1CO2)C[C@H](C(C)C)O4	12	12	60*	-16	21*	57	x	x
N#Cc1ccc(Cn2cc(C=O)c3ccccc32)cc1	x	-3	1	x	-2	8	x	x
O=c1[nH]c(O)c(C=Nc2ccccc2[N+](=O)[O-])c(=O)[nH]1	4	-17	-7	-20	-4	18	x	x
Cn1cc(C(=O)N2CCOCC2)c2ccccc21	3	2	3	23	-8	1	x	x
COc1cc(OC)cc(C(=O)Nc2ccc(Br)cc2C(=O)c2ccccc2)c1	10	-14	-5	23	0	4	x	x
Nc1nonc1C(=O)N/N=C/c1ccc([N+](=O)[O-])o1	2	-6	-2	-42	-7	75*	x	x
O=C(CCCN1CCC2(CC1)C(=O)NCN2c1ccccc1)c1ccc(F)cc1	27	106*	99*	-39	102*	10	x	x
N#CCCn1cc(C(=O)Nc2ccc([N+](=O)[O-])cc2)c(-c2ccc3c(c2)OCCO3)n1	6	0	-9	-4	25*	0	1	13
COc1cc2c(cc1OC)[C@H]1C(=O)c3ccc4c(c3O[C@H]1CO2)C[C@@H](C(C)(C)O)O4	x	23	7	x	x	13	x	x
Cn1c(=O)[nH]c2nncnc2c1=O	x	5	-2	x	x	70*	x	x
Clc1ccc(Cl)c2c1NC(c1cccnc1)C1CC=CC21 (centres undefined)	7	x	x	87*	x	x	x	x
COP(=O)(OC)C(NC(=O)/C=C/c1ccccc1)C(Cl)(Cl)Cl (centres undefined)	5	-19	-19	32	-14	22	x	x
O=C(CN1CCN(CCO)CC1)Nc1ccc(Cl)cc1C(=O)c1ccccc1	9	-18	-11	-4	3	17	x	x
COc1cc(OC)c([C@H]2C=C(C)[C@H]3C[C@@H]2C3(C)C)c(OC)c1	x	-15	-10	x	x	8	x	x

Screening results as filed in PubChem BioAssay.
